Reference: ChEMBL document CHEMBL4513216, “Probing the Open Global Health Chemical Diversity Library for Multistage-Active Starting Points for Next-Generation Antimalarials” (ACS Infect Dis, 2020)

Assay: Toxicity liver stage against HepG2, at 10uM
Type: cell-based
Set-up: test concentration 10 uM, cell line HepG2-A16-CD81EGFP
Details: human, HepG2-A16-CD81EGFP cells; read-out: INHIBITION
How it was run: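 Uninfected HepG2-A16-CD81EGFP cells, 3 × 10^3 per well, 1536-well, plated on prespotted compound at 10 μM final, parasite-free screening media added to match infected plates; puromycin 10 μM positive, DMSO 0.5% negative; run in parallel with 48 h PbLuc assay at 37 °C, 5% CO2; viability by CellTiter-Glo luminescence, normalized to controls.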

Compound | cytotoxicity at 10 µM [%]
CCOC(=O)CCn1cnc2onc(-c3cc(OC)ccc3Cl)c2c1=O | -19
COCc1cc(CC2(NC3CCN(C)CC3)COC2)no1 | -4.12
O=C1N(Cc2ccccn2)C[C@H]2CN(C3CCC3)CCN12 | -4.81
CC(C)Cc1cc(CC2(NCc3ccco3)COC2)no1 | 6.25
CN(C)C(=O)c1cc(-c2ccncc2)[nH]n1 | 0.676
CCOC(=O)N1[C@@H](c2ccco2)[C@@H](C(=O)O)C[C@]12CCCCNC2=O | -2.98
O=C1CN(C(=O)c2ccc(Cl)cc2)CC(O)CN1Cc1cccs1 (stereo not drawn) | 0.331
COCCNC(=O)Cn1cc(OCc2ccccc2)c(=O)cc1CO | -7.44
O=C1CC(c2ccc(C(=O)O)cc2)c2cnn(Cc3ccco3)c2N1 (stereo not drawn) | -0.869
Cn1cccc1C(O)CNC(=O)COc1ccc(Cl)cc1Cl (stereo not drawn) | -1.23
COc1ccc(-n2nnc(C(N)=O)n2)cc1 | 8.13
COc1ccccc1C(O)Cn1cc(C(=O)NCC2CC2)nn1 (stereo not drawn) | -2.62
CC(C)NC(=O)N1CCC2(CC1)NC(=O)[C@H]1CN(C(=O)N(C)C)C[C@H]12 | -1.66
Cc1nc(CN2C(=O)C[C@@H]3[C@@H]2CCN3Cc2cnn(C)c2)cs1 | 2.44
CCn1cc2c(n1)C(COCC1CC1)CN(C(=O)c1cc(C)on1)C2 (stereo not drawn) | 17.8
Cc1noc(C2CCC3(CCN(C(=O)c4ccnnc4)CC3)O2)n1 (stereo not drawn) | 6.69
COCc1ncn2c1CN(C(=O)Nc1cccc(OC)c1)CC2 | 12.7
O=C(c1ccco1)N1CCOCC2(C1)CN(c1ccoc1)C(=O)CO2 (stereo not drawn) | -6.04
COCCN1CCO[C@H]2[C@H](OCc3cccc(C)n3)CC[C@@H]21 | -1.01
CC(C)c1noc(-c2ccnc(-n3cnc(C(=O)O)c3)c2)n1 | 0.715
Cc1ccc(-n2c(O)cc(C)c(C#N)c2=O)c(C)c1 | 7.75
COCCNC(=O)CCc1c(C)nn(-c2nc(C)c(C)c(=O)[nH]2)c1C | 11.1
CN(C)S(=O)(=O)N1CCC(Oc2ccccn2)CC1 | 13.6

Compound | cytotoxicity at 10 µM [%]
Cn1cccc1C(=O)N1CCN(CC2CC2)c2ncccc2C1 | -21.9
CN(C)C(=O)COCc1cncc2c1CCN(Cc1nccn1C)C2 | -7.61
Cc1ccc2cnn(CCC(=O)Nc3c(C)nn(C)c3C)c2c1 | -13.4
CNc1cc(CCNS(=O)(=O)c2ccccc2)nc(-c2ccccn2)n1 | 5.13
O=C(CCN1CCc2ccccc21)N1C[C@@H](O)[C@H](N2CCOCC2)C1 | 1.23
Cc1c[nH]c(C2COCCN2S(=O)(=O)c2cn[nH]c2)n1 (stereo not drawn) | -22.8
CS(=O)(=O)NC[C@]1(O)CCN(C(=O)Cc2cccs2)C[C@H]1O | -17.9
Cc1cc(C)nc(C2CCN(C(=O)c3c(C)noc3C)C2)n1 (stereo not drawn) | -4.34
Cc1cc(N(C)C)nc(C2(C)CCCN2C(=O)c2cncnc2C)n1 (stereo not drawn) | -11.3
CN(C)c1nc2ncc(Cl)cc2cc1C#N | 9.54
CS(=O)(=O)CCN1CCN(c2ccc(Cl)cn2)CC1 | 4.13
CC(C)(C)c1cnc(CN2CCCS(=O)(=O)CC2)o1 | -3.97
c1cc(CNCCC2CCCO2)ccn1 (stereo not drawn) | -0.95
CC(c1ccc(F)cc1F)N1CCN(CCC(=O)NC(N)=O)CC1 (stereo not drawn) | -8.58
Cc1cccc2nc(CN3CCCC(Cn4ccnn4)C3)cc(=O)n12 (stereo not drawn) | 3.23
Cc1nn(C)c2ncc(NC(=O)N3CCCCCC3)cc12 | 4.87
O=C(c1cc2c(s1)CCC2)N1CCN(c2cnccn2)CC1 | 1.5
O=C(C1COCCO1)N1CCN(CC(F)(F)F)c2ccccc21 (stereo not drawn) | 7.36
CCC(C)(C)NC(=O)c1ccc(NC(=O)NCc2cc(C)on2)cc1 | -1.84
CCc1noc(Cn2c(=O)c3c(C(F)(F)F)cc(C)nc3n2C)n1 | -3.44
CCS(=O)(=O)NCC(=O)NC(c1cc(C)sc1C)C(C)C (stereo not drawn) | 3.77
Cc1ccc(NC(=O)N2CCCN(C(N)=O)CC2)s1 | -6.58
O=C(CN1CCS(=O)(=O)CC1)NC1CCCCc2ccccc21 (stereo not drawn) | 7.28

Compound | cytotoxicity at 10 µM [%]
Cc1ncsc1C(=O)NCCNC(=O)OC(C)(C)C | 4.73
CC(=O)NCCNC(=O)c1cc(Br)c2c(c1)OCCO2 | -1.54
NC(=O)C1CCCN1Cc1cccc(NC(=O)c2cccs2)c1 (stereo not drawn) | -12.7
CCN(CC)CCNC(=O)c1cnc(-c2ccccc2)nc1 | 12.4
CN(Cc1ccc(N2CCOCC2)cc1)Cc1noc(C(C)(C)C)n1 | 14
COc1ccc(CC(=O)NC2(C#N)CCOCC2)c(Cl)c1 | -6.48
COc1ccc(CNC(=O)c2ccc(Cl)cc2F)cc1C(=O)O | -1.62
O=C(CN1CCCC1Cn1cncn1)Nc1nncs1 (stereo not drawn) | 5.05
Cc1cc(C)n(CC2CN(Cc3cccc(C#N)c3)CCO2)n1 (stereo not drawn) | -3.46
CCc1nnc2n1CC(CNCc1nc(C)c(C)o1)CC2 (stereo not drawn) | -16
CCOc1ncccc1CNS(=O)(=O)N1CCOCC1 | -10.2
CC(C(=O)NCC1CCN(c2ccncc2)CC1)S(C)(=O)=O (stereo not drawn) | 17.4
Cc1ccc(C(=O)NCC2COCCO2)c(=O)[nH]1 (stereo not drawn) | 10.9
CCC1CN(CC(=O)NC(C)C)CCO1 (stereo not drawn) | 2.16
CNC(=O)c1ccc(NC(=O)NC(C)c2cc(C)oc2C)c(C)c1 (stereo not drawn) | -10.6
CS(=O)(=O)N1CCOC2(CCCC2)C1 | -4.7
Cc1cc(C#N)ccc1S(=O)(=O)NCc1cnc(N(C)C)n1C | -2.64
Cc1nc(CNC(=O)CCN2CCN(c3ccccn3)CC2)oc1C | -4.97
COCC(O)CN(C)c1ccnc2cc(F)ccc12 (stereo not drawn) | -2.63
CC(O)CN1CCC(CN(C)CC(=O)NC2CCOCC2)CC1 (stereo not drawn) | -3.33
CCCn1nnnc1COc1ccc(C(=O)OC)cc1OC | -1.9
CCNc1nnc(SC(C(=O)NCc2cccnc2)C(C)C)s1 (stereo not drawn) | -13.3
CC(=O)NCCCNCc1cc(F)ccc1Br | -0.595

Compound | cytotoxicity at 10 µM [%]
O=C(NCc1cc[nH]n1)NCC(c1ccccc1Cl)N1CCCC1 (stereo not drawn) | 14.7
O=C(NCc1ccccc1CN1CCC(O)CC1)Nc1cccnc1 | -8.8
CNC(=O)CS(=O)(=O)Cc1coc(-c2ccc(OC)cc2)n1 | -2.95
CC(C)COC(C)C(=O)N1CCN(S(C)(=O)=O)CC1 (stereo not drawn) | -5.38
CCc1noc(C(C)N(C)CC(=O)Nc2c(C)cccc2C)n1 (stereo not drawn) | 2.14
CCSc1cc(C(=O)NCCC(=O)Nc2ccccn2)ccn1 | -8.62
CCc1nc(CN2CCCN(c3nc4ccccc4o3)CC2)no1 | -22.5
Cc1nc(NC(=O)CNC(=O)c2c(F)cccc2Cl)n[nH]1 | -10.2
CCOc1ncccc1NC(=O)c1sccc1C | -16.1
CCS(=O)(=O)N1CC[C@H]2O[C@H](c3nnc(C)o3)CC[C@H]21 | -75.6
CN(C)CCCN1CC2(CCN(C3CCCOC3)CC2)OC1=O (stereo not drawn) | -5
CCc1nc(C)sc1C(=O)N1CCN(c2ncccc2C)CC1 | 1.39
Cc1cc(N(C)Cc2c(C)noc2C)n2nc(C)c(C)c2n1 | 5.44
Cc1cccc(CN(Cc2ccccc2)Cc2nccs2)n1 | 12.4
CCc1[nH]c2c(CNC(=O)C3CCC(=O)NC3)cc(C)cc2c1C (stereo not drawn) | -3.79
CN(CCCc1ccccc1)C(=O)c1ccccc1NCC(=O)O | -6.96
CCS(=O)(=O)c1ncc(CN(C)CCc2ccccn2)n1CCOC | -3.98
Cc1ccc2occ(CN3CCN(c4ncccn4)CC3)c(=O)c2c1 | -2.46
CNc1cc(-c2ccc(COCCN)cc2)c2cc[nH]c2n1 | 5.89
CCCN1CC2(CCN(C)CC2)CC1C(=O)NCCn1cc(C)cn1 (stereo not drawn) | -22.9
COc1ccc(Cl)cc1CN(C)C(=O)CN1C(=O)CCC1C (stereo not drawn) | 0.277
CN(C(=O)CCc1ccncc1)C1CCCN(CCc2ccccc2)C1 (stereo not drawn) | -13.5
O=C(c1cccc(-c2ccc(F)cc2)c1)N1CCC2(CC1)[C@H](O)C[C@@H]2O | 2.37

Compound | cytotoxicity at 10 µM [%]
O=C(O)c1cc(-c2ccncc2)cc(S(=O)(=O)N2CCCCCC2)c1 | 2.05
Cc1oc(C)c(C(=O)NCc2cccnc2)c1C | 5.19
Cc1nc(C2CCCN2C(=O)CCCn2cncn2)no1 (stereo not drawn) | 6.62
CN(C(=O)c1ccc(-n2ncc(C#N)c2N)cc1)C1CCCC1 | -5.1
CN(Cc1ccccn1)CC1CCCN1c1cccnn1 (stereo not drawn) | 2.43
COc1ccc(CC(=O)N2CCCCC2Cn2cccn2)cc1 (stereo not drawn) | -11.3
CCn1cnnc1CNC(=O)N1CCCCCC1 | -7.36
COCc1nc(CN2CCOC(CN(C)c3cccnn3)C2)cs1 (stereo not drawn) | 1.55
CC(=O)Nc1nc(C(=O)NC(C)c2cccnc2)cs1 (stereo not drawn) | -4.21
CC(C)c1noc(C(C)N2CCN(Cc3cccc(C#N)c3)CC2)n1 (stereo not drawn) | -14.3
COc1ncccc1C(=O)N1CCN(C(=O)Cc2ccccn2)CC1 | 0.722
COc1c(CNCc2ccnc(N3CCCC3)c2)c(C)nn1C | 4.31
O=C(Cn1cccn1)NCC1(c2ccccc2)CC1 | 3.13
O=C(Nc1cc(F)ccc1OCC1CCCO1)c1ccc(O)nc1 (stereo not drawn) | -2.91
Cn1ccc(C(=O)N2CCCC(n3cncn3)C2)cc1=O (stereo not drawn) | -2.43
Cn1cccc1C(=O)N1CCC2(CC1)COC(COc1ccccn1)C2 (stereo not drawn) | 1.48
CN(C)CCN1CCOCC2(CCN(Cc3ccc[nH]3)CC2)C1 | 0.626
CC1c2ncc(Cn3cncn3)n2CCN1CC1CCOCC1 (stereo not drawn) | 2.84
O=C1[C@@H]2CCN(C3CCOCC3)C[C@@H]2OCCN1Cc1cccnc1 | -80
c1cncc(CN2CC[C@@H]3[C@@H]2CCN3Cc2ccc3c(c2)OCO3)c1 | -3.04
CC(=O)Nc1ccc(CN2C[C@@H]3CC[C@H]2CN(c2ncccn2)C3)cc1 | -0.0298
